Laboratory results: ChEMBL document CHEMBL5674869, “The Histone Methyltransferase Inhibitor A-366 Uncovers a Role for G9a/GLP in the Epigenetics of Leukemia” (PLoS One, 2015)
Active and inactive are the calls of the source. The calls are words filed in the database; no cut-off is given here.

Legend:
MCF7 [1] = test: Antiproliferative activity against human MCF7 cells assessed as inhibition of colony formation at 10 uM after 14 days by crystal violet staining based clonogenic assay; type: functional, cell-based; conditions: time 14.0 day
Outline: (§1)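 Clonogenic assay: 500 live cells per well were seeded into six-well plates in drug-free medium. Compound diluted in culture medium was added 24 h later. Cells were cultured at 37°C, then fixed and stained with 0.2% crystal violet. Colonies were counted on an automated colony counter.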

HT-1080 = test: Antiproliferative activity against human HT-1080 cells upto 10 uM after 2 days by Cell-Titer-Glo assay; type: functional, cell-based; conditions: time 2.0 day
Outline: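 ATCC tumor lines were grown in their recommended media with 10% FBS and STR-authenticated. Cells were exposed to compound for the stated number of days. Viable cells were read by CellTiter-Glo endpoint. Inhibition was the ratio of treated to untreated wells, with cell-free wells set as 100% inhibition. The EC50 was taken from the dose response.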

Mus musculus = test: Decrease in H3K9me2 level in SCID/beige mouse tumor xenografted with human MV4-11 cells at 30 mg/kg/day via osmotic-mini pump for 7 days by alphaLisa assay; type: functional, organism-based; conditions: Neoplasm, time 7.0 day
Outline: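 Female SCID-beige mice, 6–8 weeks old, received 5 x 10^6 MV4;11 cells in 50% Matrigel subcutaneously in the flank. At about 200 mm3, compound was given at 30 mg/kg/day by osmotic mini-pump in 98% PEG-400/2% Tween-80. In the PK/PD arm, tumors were harvested at the stated day and H3K9me2 was measured by AlphaLISA relative to vehicle.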

MCF7 [2] = test: Antiproliferative activity against human MCF7 cells assessed as effect on colony formation at 0.1 to 10 uM after 14 days by crystal violet staining based clonogenic assay; type: functional, cell-based; conditions: dose 0.1-10 µM, time 14.0 day; outline: as §1
[3] = Drug level in SCID/beige mouse brain xenografted with human MV4-11 cells at 30 mg/kg/day via osmotic-mini pump; type: ADME, organism-based; conditions: in vivo
Outline: (§2)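 Tumor-bearing SCID-beige female mice (6–8 wk) with subcutaneous flank MV4;11 xenografts (5 x 10^6 cells in 50% Matrigel, grown to ~200 mm3). Compound given by osmotic mini-pump at 30 mg/kg/day in 98% PEG-400/2% Tween-80. Separate PK/PD arm sacrificed after 2, 7 and 14 days of treatment; plasma and tissues collected and analyzed for drug levels.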

[4] = biological target: T1, Histone-lysine N-methyltransferase EHMT2 (Homo sapiens) (UniProt Q96KQ7); test: Inhibition of G9a in human PC-3 cells assessed as effect on H3k27me3 levels at 0.3 to 3 uM after 72 hrs by Western blot analysis; type: cell-based; conditions: dose 0.3-3 µM
T1 sequence (whole entry): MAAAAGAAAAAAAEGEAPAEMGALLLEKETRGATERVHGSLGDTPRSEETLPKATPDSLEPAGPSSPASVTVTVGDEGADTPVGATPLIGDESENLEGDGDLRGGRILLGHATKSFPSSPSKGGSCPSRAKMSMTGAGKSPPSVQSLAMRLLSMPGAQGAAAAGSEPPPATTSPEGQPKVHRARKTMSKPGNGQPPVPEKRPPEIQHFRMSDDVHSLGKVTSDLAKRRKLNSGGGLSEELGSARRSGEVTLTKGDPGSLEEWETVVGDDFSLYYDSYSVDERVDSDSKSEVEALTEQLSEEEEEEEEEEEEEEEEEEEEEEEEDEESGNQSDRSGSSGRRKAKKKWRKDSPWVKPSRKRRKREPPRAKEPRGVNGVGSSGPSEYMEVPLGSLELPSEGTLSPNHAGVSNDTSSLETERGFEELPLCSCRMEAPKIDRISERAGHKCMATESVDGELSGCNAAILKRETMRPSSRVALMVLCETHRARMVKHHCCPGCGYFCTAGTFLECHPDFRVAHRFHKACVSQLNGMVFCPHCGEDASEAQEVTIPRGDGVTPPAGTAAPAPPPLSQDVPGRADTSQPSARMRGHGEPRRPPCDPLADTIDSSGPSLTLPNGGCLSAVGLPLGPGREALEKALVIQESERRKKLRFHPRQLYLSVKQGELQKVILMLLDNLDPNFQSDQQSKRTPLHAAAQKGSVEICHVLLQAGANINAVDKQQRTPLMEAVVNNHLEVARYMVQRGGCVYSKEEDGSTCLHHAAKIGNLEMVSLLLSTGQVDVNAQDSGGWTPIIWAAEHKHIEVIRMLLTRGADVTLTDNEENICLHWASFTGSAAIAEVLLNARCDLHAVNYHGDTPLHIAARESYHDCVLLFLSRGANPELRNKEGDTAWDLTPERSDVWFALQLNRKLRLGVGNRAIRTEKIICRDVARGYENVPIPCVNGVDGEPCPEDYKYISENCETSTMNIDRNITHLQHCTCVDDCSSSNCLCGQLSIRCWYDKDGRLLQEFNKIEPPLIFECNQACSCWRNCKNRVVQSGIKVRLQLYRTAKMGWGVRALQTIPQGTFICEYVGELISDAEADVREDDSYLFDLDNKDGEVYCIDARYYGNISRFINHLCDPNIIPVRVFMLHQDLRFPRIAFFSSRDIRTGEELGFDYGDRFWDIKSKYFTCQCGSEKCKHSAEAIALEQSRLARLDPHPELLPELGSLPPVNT
Outline: (§3)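 PC-3 prostate cells incubated with DMSO, 0.3 or 3 μM compound for 72 h. Lysates probed by western blot with antibodies to H3K9me2, H3K4me2, H3K4me3, H3K9me3, H4K20me1, H4K20me3, H3K36me2 and H3K27me3.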

[5] = biological target: T1, Histone-lysine N-methyltransferase EHMT2 (Homo sapiens); test: Inhibition of G9a in human MV4-11 cells assessed as increase in cell differentiation marker CD11b for 14 days by flow cytometry; conditions: time 14.0 day
[6] = biological target: T1, Histone-lysine N-methyltransferase EHMT2 (Homo sapiens); test: Inhibition of G9a in human PC-3 cells assessed as effect on H3k4me2 levels at 0.3 to 3 uM after 72 hrs by Western blot analysis; type: cell-based; conditions: dose 0.3-3 µM; outline: as §3
[7] = biological target: T1, Histone-lysine N-methyltransferase EHMT2 (Homo sapiens); test: Inhibition of G9a in human PC-3 cells assessed as effect on H3k36me2 levels at 0.3 to 3 uM after 72 hrs by Western blot analysis; type: cell-based; conditions: dose 0.3-3 µM; outline: as §3
[8] = biological target: T1, Histone-lysine N-methyltransferase EHMT2 (Homo sapiens); test: Inhibition of G9a in human PC-3 cells assessed as effect on H4k20me1 levels at 0.3 to 3 uM after 72 hrs by Western blot analysis; type: cell-based; conditions: dose 0.3-3 µM; outline: as §3
MV4-11 = test: Induction of cell cycle arrest in human MV4-11 cells assessed as increase in subG0/G1 cells after 14 days by propidium iodide staining based flow cytometry; type: functional; conditions: time 14.0 day
Outline: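 MV4;11 cells treated 14 days with compound over a concentration range. They were then washed in cold PBS and stained 20 min with 50 μg/ml propidium iodide, 0.1 mg/ml RNase A, 0.1% BSA and 0.1% Triton X-100. Cell-cycle DNA content, including sub-G1/G0 fraction, measured by flow cytometry on BD LSR-II.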

[9] = Drug level in SCID/beige mouse muscle xenografted with human MV4-11 cells at 30 mg/kg/day via osmotic-mini pump; type: ADME, organism-based, Muscle tissue; conditions: in vivo; outline: as §2
[10] = Drug level in SCID/beige mouse plasma xenografted with human MV4-11 cells at 30 mg/kg/day via osmotic-mini pump; type: ADME, organism-based; conditions: in vivo; outline: as §2

| Drug uptake [3] | inhibition [4] | inhibition [5] | inhibition [6] | inhibition [7] | inhibition [8] | Drug uptake [9] | Drug uptake [10] | Structure (SMILES) | Activity (MCF7 [1]) | Activity (HT-1080) | inhibition (Mus musculus) | Activity (MCF7 [2]) | Activity (MV4-11) |
| --- | --- | --- | --- | --- | --- | --- | --- | --- | --- | --- | --- | --- | --- |
| – | – | – | – | – | – | – | – | COc1cc2c(NC3CCN(C(C)C)CC3)nc(C3CCCCC3)nc2cc1OCCCN1CCCC1 | Active | – | – | – | – |
| Active | inactive | Active | inactive | inactive | inactive | Active | Active | COc1cc2c(cc1OCCCN1CCCC1)N=C(N)C21CCC1 | – | inactive | Active | inactive | Active |
